Assay results from different studies.
Each line is one published result; the experiments were not run side by side.
Target: Dual specificity protein kinase CLK2 (CLK2, Homo sapiens, UniProt P49760)

| Structure (SMILES) | effect on | action | technique | concentration | measurement | result |
| --- | --- | --- | --- | --- | --- | --- |
| C1=C/COCc2cc(ccc2OCCN2CCCC2)Nc2nccc(n2)-c2cccc(c2)COC/1 | binding |  |  | 0.1 µM | remaining binding | 47% |
| C=CC(=O)N1CCC[C@@H](n2nc(-c3ccc(Oc4ccccc4)cc3)c3c(N)ncnc32)C1 | enzyme activity | inhibitor |  | 1 µM | inhibition | 2% |
| Cc1cc(O)c(-c2ccc([C@@H](C)CN(C)C)cc2)c2c1[nH]c(=O)c1sccc12 | enzyme activity | inhibitor |  | 0.1 µM | inhibition | 8.32% |
| C#Cc1cc(-c2cc(Nc3nc(N[C@@H](C)c4ccc(F)cn4)ncc3Cl)n[nH]2)ccc1C=O | enzyme activity | inhibitor |  | 0.2 µM | inhibition | 47.4% |
| CCCCC(=O)Nc1ccc(-c2ccc3ncn(CCC)c(=O)c3c2)cn1 | binding |  | competition with immobilised ligand | 0.5 µM | remaining binding | 100% |
| Cc1ccc(NC(=O)c2ccnc(C(F)(F)F)c2)cc1-c1cc(OCCO)nc(N2CCOCC2)c1 | binding |  |  | 1 µM | remaining binding | 100% |
| CC(C)S(=O)(=O)c1ccc2nccc(Nc3ccc4sc(C5CCCC5)nc4c3)c2c1 | enzyme activity | inhibitor |  | 1 µM | activity vs control | 105% |
| CO[C@@H]1[C@H](N(C)C(=O)c2ccccc2)C[C@H]2O[C@]1(C)n1c3ccccc3c3c4c(c5c6ccccc6n2c5c31)C(=O)NC4 | enzyme activity | inhibitor |  | 1 µM | inhibition | 54% |
| C[C@H]1CC[C@H](n2c3cnccc3c3cnc(Nc4ccc5c(n4)CCN(C(=O)CO)C5)nc32)CC1 | cell-free assay |  |  | 1 µM | remaining signal | 1% |
